Results taken from ChEMBL document CHEMBL1148104, “New sugar-mimic alkaloids from the pods of Angylocalyx pynaertii” (J Nat Prod, 2002).

Legend:
Alpha-glucosidase MAL62 = Alpha-glucosidase MAL62 (Saccharomyces cerevisiae, UniProt P07265); experiment: Inhibition of yeast maltase alpha-glucosidase assessed as glucose release by Glucose B-test
Oryza sativa = experiment: Inhibition of rice alpha-glucosidase assessed as glucose release at 1000 uM by Glucose B-test
Summary of the method: (§1)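 Disaccharide substrate suited to each enzyme, at that enzyme's optimum pH. Released D-glucose was measured colorimetrically with the Glucose B-test.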

[1] = Inhibition of yeast alpha-glucosidase assessed as p-nitrophenol release by spectrophotometrically; set-up: species or system Saccharomyces cerevisiae
Summary of the method: (§2)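 Assayed with the appropriate p-nitrophenyl glycoside substrate at each enzyme's optimum pH.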

[2] = biological target: Lysosomal alpha-glucosidase (Rattus norvegicus) (UniProt Q6P7A9); experiment: Inhibition of rat intestinal maltase assessed as glucose release at 1000 uM by Glucose B-test
Chain of Lysosomal alpha-glucosidase (Rattus norvegicus) (Q6P7A9 whole entry): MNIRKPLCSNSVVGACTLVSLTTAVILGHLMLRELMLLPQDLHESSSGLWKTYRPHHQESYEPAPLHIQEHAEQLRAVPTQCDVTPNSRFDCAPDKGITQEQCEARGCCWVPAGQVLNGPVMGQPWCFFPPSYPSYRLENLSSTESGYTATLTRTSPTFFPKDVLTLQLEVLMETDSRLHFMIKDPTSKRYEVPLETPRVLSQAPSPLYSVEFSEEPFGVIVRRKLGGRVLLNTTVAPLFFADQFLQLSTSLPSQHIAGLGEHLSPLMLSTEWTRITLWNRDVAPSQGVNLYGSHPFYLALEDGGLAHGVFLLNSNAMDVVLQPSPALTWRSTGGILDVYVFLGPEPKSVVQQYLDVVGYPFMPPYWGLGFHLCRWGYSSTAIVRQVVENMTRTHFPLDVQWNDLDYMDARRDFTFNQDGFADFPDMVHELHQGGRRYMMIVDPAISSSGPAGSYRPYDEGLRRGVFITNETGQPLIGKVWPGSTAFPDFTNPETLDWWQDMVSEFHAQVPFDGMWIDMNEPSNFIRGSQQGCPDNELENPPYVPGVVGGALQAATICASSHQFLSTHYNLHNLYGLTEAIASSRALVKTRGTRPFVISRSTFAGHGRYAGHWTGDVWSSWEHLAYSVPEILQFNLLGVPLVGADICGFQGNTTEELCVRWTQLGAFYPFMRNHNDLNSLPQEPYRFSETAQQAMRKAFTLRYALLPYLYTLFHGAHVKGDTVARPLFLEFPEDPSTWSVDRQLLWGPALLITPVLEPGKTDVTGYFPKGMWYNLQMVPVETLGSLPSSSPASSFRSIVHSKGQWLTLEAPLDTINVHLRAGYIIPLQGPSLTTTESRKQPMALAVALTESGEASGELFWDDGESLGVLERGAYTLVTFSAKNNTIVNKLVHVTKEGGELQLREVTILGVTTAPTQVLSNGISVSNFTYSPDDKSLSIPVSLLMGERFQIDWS
Summary of the method: (§3)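 Enzyme source was brush border membranes prepared from rat small intestine. Maltase, sucrase and isomaltase activities were read with the matching disaccharide substrate at each enzyme's optimum pH, and liberated D-glucose was quantified colorimetrically by Glucose B-test.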

[3] = biological target: T1, Sucrase-isomaltase, intestinal (Rattus norvegicus, UniProt P23739); experiment: Inhibition of rat intestinal sucrase assessed as glucose release by Glucose B-test
T1 sequence (P23739 1-1013 limits assumed): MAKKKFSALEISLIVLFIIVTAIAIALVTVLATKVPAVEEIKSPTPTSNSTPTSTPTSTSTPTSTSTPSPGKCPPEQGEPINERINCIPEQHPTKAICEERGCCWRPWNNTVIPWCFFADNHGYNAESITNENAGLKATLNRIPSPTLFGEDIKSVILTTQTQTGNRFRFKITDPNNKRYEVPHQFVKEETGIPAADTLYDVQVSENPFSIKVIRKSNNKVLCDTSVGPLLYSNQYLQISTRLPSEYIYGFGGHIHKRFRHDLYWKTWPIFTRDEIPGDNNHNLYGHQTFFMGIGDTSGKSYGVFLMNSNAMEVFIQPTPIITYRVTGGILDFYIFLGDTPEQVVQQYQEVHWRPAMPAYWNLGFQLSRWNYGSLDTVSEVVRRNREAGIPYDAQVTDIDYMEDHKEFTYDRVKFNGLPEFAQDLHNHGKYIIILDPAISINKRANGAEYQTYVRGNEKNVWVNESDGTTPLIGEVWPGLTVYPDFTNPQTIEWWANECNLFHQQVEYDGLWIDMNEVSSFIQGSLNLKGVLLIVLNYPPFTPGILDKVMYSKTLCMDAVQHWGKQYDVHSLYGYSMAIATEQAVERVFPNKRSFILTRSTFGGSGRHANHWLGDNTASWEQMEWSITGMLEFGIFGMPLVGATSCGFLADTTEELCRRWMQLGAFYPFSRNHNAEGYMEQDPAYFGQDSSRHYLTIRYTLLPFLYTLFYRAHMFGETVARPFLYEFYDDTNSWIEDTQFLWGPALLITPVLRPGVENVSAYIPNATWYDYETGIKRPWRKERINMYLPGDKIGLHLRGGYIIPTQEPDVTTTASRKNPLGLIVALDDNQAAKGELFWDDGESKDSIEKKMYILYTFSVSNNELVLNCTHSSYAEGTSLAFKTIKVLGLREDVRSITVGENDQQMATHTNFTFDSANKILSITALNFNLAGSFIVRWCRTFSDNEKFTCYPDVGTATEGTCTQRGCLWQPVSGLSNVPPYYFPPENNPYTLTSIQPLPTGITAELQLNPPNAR
T1 sequence (P23739 1014-1841 limits assumed): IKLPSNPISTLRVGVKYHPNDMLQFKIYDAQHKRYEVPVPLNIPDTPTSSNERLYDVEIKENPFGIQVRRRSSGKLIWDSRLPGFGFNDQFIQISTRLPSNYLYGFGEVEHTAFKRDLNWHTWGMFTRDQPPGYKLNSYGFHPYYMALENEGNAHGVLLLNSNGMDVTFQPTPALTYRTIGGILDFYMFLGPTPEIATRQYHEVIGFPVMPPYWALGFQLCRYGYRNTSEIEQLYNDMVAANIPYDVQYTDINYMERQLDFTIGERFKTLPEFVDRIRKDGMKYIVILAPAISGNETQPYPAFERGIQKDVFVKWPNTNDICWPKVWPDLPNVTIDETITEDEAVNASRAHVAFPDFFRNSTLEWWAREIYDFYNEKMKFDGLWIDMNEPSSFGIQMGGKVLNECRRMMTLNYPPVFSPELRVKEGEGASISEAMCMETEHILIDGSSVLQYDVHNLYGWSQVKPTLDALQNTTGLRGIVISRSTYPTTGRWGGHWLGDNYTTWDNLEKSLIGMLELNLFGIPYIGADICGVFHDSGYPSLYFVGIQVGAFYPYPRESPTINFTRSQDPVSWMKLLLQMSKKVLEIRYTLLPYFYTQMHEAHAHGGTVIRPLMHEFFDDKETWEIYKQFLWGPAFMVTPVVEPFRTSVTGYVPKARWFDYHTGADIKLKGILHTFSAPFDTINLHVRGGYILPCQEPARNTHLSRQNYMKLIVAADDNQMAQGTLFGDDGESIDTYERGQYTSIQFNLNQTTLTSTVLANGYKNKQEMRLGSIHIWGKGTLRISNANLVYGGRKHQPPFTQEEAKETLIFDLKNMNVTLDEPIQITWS

[4] = biological target: T1, Sucrase-isomaltase, intestinal; experiment: Inhibition of rat intestinal isomaltase assessed as glucose release by Glucose B-test
Rattus norvegicus = species: Rattus norvegicus; experiment: Inhibition of rat epididymis alpha-mannosidase assessed as p-nitrophenol release at 1000 uM by spectrophotometrically
[5] = biological target: T2, Beta-mannosidase (Rattus norvegicus) (UniProt Q4FZV0); experiment: Inhibition of rat epididymis beta-mannosidase assessed as p-nitrophenol release at 1000 uM by spectrophotometrically
T2 sequence (whole entry): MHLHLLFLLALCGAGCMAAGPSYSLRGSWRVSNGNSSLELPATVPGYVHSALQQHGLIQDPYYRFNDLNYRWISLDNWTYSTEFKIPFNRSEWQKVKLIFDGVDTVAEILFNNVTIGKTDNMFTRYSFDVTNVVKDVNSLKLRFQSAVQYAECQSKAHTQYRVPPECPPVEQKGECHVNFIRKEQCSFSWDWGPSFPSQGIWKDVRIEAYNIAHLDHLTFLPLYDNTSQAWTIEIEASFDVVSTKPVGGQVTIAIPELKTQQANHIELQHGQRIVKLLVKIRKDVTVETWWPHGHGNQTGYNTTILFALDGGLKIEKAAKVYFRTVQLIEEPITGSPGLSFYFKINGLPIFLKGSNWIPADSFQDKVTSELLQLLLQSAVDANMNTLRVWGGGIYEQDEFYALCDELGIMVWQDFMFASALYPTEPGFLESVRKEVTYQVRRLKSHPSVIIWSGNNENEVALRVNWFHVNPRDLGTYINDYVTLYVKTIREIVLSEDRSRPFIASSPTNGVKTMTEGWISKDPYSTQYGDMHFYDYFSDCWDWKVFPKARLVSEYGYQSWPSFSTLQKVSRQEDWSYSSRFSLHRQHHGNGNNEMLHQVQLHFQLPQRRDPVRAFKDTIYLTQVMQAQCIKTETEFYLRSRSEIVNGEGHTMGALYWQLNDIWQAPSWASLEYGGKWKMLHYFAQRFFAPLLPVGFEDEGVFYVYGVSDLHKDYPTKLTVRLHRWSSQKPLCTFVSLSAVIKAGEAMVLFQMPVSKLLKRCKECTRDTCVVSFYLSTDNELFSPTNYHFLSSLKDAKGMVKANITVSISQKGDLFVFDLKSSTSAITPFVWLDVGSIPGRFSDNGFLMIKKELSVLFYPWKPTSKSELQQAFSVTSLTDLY

Alpha-galactosidase = Alpha-galactosidase (Coffea arabica, UniProt Q42656); experiment: Inhibition of coffee bean alpha-galactosidase assessed as p-nitrophenol release by spectrophotometrically
Chain of Alpha-galactosidase (Q42656 whole entry): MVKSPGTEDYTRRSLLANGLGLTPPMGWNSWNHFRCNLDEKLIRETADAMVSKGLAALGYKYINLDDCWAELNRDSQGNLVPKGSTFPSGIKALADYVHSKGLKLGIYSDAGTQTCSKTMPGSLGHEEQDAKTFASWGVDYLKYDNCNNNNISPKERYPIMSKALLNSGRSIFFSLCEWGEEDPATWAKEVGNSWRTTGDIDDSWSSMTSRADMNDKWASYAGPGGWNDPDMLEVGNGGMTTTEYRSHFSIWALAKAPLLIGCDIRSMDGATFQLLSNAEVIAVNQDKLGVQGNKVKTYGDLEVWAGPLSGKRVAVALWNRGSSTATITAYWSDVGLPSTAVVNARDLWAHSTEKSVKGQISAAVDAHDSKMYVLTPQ
Summary of the method: as §2

[6] = biological target: T3, Beta-galactosidase (Bos taurus) (UniProt Q58D55); experiment: Inhibition of bovine liver beta-galactosidase assessed as p-nitrophenol release at 1000 uM by spectrophotometrically
T3 sequence (whole entry): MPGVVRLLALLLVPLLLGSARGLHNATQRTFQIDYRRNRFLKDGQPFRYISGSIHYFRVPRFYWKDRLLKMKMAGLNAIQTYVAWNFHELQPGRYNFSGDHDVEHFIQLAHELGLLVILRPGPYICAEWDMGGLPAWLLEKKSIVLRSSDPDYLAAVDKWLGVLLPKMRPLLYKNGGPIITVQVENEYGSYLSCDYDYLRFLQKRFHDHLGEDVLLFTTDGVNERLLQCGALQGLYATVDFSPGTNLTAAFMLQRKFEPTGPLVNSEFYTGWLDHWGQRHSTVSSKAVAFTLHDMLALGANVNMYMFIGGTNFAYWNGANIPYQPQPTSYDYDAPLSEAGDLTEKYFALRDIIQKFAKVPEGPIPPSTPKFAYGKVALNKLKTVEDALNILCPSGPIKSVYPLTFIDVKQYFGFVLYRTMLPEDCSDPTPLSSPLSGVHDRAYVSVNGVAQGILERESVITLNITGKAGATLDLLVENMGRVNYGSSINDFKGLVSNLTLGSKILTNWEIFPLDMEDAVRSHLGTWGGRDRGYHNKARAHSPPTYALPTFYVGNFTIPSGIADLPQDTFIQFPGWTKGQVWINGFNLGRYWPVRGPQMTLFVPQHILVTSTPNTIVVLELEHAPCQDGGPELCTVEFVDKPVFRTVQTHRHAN
Summary of the method: as §2

[7] = biological target: T4, Tissue alpha-L-fucosidase (Bos taurus) (UniProt Q2KIM0); experiment: Inhibition of bovine epididymis alpha-L-fucosidase assessed as p-nitrophenol release at 1000 uM by spectrophotometrically
T4 sequence (whole entry): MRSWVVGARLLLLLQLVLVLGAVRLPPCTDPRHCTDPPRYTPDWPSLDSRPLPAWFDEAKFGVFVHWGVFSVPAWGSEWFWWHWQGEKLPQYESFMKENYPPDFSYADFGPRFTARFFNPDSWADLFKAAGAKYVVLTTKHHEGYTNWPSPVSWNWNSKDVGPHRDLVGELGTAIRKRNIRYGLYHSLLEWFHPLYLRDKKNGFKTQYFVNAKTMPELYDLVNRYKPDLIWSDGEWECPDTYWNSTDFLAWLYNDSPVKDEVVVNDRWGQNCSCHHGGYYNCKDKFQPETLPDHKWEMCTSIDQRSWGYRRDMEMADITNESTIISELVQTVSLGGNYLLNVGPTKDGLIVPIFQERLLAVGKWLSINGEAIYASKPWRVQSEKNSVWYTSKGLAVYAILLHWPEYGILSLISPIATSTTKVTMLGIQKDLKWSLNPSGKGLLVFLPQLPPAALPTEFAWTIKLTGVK
Summary of the method: as §2

[8] = Inhibition of Aspergillus niger amyloglucosidase assessed as glucose release by Glucose B-test
Summary of the method: as §1

[9] = biological target: T5, Uncharacterized protein (Sus scrofa) (UniProt I3LIR5); experiment: Inhibition of pig kidney trehalase assessed as p-nitrophenol release at 1000 uM by spectrophotometrically
T5 sequence (whole entry): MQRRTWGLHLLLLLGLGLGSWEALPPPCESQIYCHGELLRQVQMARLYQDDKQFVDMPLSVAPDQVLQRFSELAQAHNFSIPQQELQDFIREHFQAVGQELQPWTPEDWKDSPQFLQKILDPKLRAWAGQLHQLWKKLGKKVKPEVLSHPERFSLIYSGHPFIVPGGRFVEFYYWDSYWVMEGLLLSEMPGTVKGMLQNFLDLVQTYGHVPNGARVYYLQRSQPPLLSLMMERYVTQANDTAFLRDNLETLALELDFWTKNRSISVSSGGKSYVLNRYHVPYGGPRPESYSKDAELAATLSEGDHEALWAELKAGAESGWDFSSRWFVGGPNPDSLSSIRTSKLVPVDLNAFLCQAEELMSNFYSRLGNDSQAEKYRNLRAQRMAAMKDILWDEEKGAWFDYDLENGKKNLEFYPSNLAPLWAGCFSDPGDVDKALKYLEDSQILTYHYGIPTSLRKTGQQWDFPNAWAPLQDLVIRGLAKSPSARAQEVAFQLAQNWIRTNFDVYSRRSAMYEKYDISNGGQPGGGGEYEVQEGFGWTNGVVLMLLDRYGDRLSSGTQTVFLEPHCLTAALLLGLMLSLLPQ

[10] = Inhibition of yeast isomaltase alpha-glucosidase assessed as glucose release by Glucose B-test
Saccharomyces cerevisiae [11] = experiment: Inhibition of yeast alpha-glucosidase assessed as p-nitrophenol release at 1000 uM by spectrophotometrically
Summary of the method: as §2

[12] = biological target: Sucrase-isomaltase, intestinal (Rattus norvegicus) (UniProt P23739); experiment: Inhibition of rat intestinal sucrase assessed as glucose release at 1000 uM by Glucose B-test
Chain of Sucrase-isomaltase, intestinal (Rattus norvegicus) (P23739 1-1013 limits assumed): as the sequence (P23739 1-1013 limits assumed) above
Chain of Sucrase-isomaltase, intestinal (Rattus norvegicus) (P23739 1014-1841 limits assumed): as the sequence (P23739 1014-1841 limits assumed) above
Summary of the method: as §3

[13] = biological target: Sucrase-isomaltase, intestinal (Rattus norvegicus) (UniProt P23739); experiment: Inhibition of rat intestinal isomaltase assessed as glucose release at 1000 uM by Glucose B-test
Summary of the method: as §3

[14] = biological target: Alpha-galactosidase (Coffea arabica) (UniProt Q42656); experiment: Inhibition of coffee bean alpha-galactosidase assessed as p-nitrophenol release at 1000 uM by spectrophotometrically
Chain of Alpha-galactosidase (Coffea arabica) (Q42656 16-378 limits assumed): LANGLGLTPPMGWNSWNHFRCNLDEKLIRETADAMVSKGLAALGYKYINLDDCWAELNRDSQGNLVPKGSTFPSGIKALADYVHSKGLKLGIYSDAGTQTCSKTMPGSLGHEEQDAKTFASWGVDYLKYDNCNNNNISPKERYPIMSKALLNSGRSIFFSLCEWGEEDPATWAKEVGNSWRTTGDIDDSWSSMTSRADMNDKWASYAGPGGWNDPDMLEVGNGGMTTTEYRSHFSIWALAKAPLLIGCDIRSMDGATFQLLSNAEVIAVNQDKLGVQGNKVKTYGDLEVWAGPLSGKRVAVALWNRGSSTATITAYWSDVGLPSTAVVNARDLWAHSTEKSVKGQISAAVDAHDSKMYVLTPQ
Summary of the method: as §2

[15] = biological target: T6, Tissue alpha-L-fucosidase (Bos taurus, UniProt Q2KIM0); experiment: Inhibition of bovine epididymis alpha-L-fucosidase assessed as p-nitrophenol release by spectrophotometrically
T6 sequence (Q2KIM0 whole entry): T4 sequence (whole entry)
Summary of the method: as §2

Aspergillus niger = experiment: Inhibition of Aspergillus niger amyloglucosidase assessed as glucose release at 1000 uM by Glucose B-test
Summary of the method: as §1

Uncharacterized protein = biological target: T7, Uncharacterized protein (Sus scrofa, UniProt I3LIR5); experiment: Inhibition of pig kidney trehalase assessed as p-nitrophenol release by spectrophotometrically
T7 sequence (I3LIR5 whole entry): T5 sequence (whole entry)

[16] = biological target: Alpha-glucosidase MAL62 (Saccharomyces cerevisiae) (UniProt P07265); experiment: Inhibition of yeast maltase alpha-glucosidase assessed as glucose release at 1000 uM by Glucose B-test
Chain of Alpha-glucosidase MAL62 (Saccharomyces cerevisiae) (P07265 whole entry): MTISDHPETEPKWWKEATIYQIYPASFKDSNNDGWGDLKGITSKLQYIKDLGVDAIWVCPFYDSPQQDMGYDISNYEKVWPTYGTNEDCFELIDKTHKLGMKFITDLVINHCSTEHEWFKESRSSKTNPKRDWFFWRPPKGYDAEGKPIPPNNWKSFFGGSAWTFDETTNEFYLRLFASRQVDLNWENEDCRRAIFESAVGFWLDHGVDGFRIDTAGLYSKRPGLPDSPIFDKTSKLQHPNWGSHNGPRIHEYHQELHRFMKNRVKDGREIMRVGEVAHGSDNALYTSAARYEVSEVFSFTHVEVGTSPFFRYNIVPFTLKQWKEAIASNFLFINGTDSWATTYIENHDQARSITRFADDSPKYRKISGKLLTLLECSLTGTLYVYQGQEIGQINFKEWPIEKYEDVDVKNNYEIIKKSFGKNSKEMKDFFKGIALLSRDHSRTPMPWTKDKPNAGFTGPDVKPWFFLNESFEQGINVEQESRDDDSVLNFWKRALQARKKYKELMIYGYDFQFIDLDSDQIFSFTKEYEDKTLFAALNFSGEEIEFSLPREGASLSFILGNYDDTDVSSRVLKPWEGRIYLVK

Saccharomyces cerevisiae [17] = experiment: Inhibition of yeast isomaltase alpha-glucosidase assessed as glucose release at 1000 uM by Glucose B-test
[18] = Inhibition of rice alpha-glucosidase assessed as glucose release by Glucose B-test; set-up: species or system Oryza sativa
Summary of the method: as §1

[19] = Inhibition of rat epididymis alpha-mannosidase assessed as p-nitrophenol release by spectrophotometrically
Beta-mannosidase = biological target: T8, Beta-mannosidase (Rattus norvegicus, UniProt Q4FZV0); experiment: Inhibition of rat epididymis beta-mannosidase assessed as p-nitrophenol release by spectrophotometrically
T8 sequence (Q4FZV0 whole entry): T2 sequence (whole entry)

Chain of Alpha-glucosidase MAL62 (P07265 whole entry): as above

SMILES: OC[C@H]1N[C@H](CO)[C@@H](O)[C@@H]1O
- IC50 (Alpha-glucosidase MAL62): 2 µM

SMILES: OCCN1C[C@@H](O)[C@H](O)[C@H]1CO
- inhibition (Oryza sativa): < 50%
- IC50 [1]: 290 µM
- inhibition [2]: < 50%
- IC50 [3]: 250 µM
- IC50 [4]: 84 µM
- inhibition (Rattus norvegicus): < 50%
- inhibition [5]: < 50%
- IC50 (Alpha-galactosidase): 700 µM
- inhibition [6]: < 50%
- inhibition [7]: < 50%
- IC50 [8]: 620 µM
- inhibition [9]: < 50%
- IC50 (Alpha-glucosidase MAL62): 78 µM
- IC50 [10]: 12 µM

SMILES: C[C@H]1N[C@@H](CO)[C@@H](O)[C@H]1O
- inhibition (Oryza sativa): < 50%
- inhibition (Saccharomyces cerevisiae [11]): < 50%
- inhibition [2]: < 50%
- inhibition [12]: < 50%
- inhibition [13]: < 50%
- inhibition (Rattus norvegicus): < 50%
- inhibition [5]: < 50%
- inhibition [14]: < 50%
- inhibition [6]: < 50%
- IC50 [15]: 35 µM
- inhibition (Aspergillus niger): < 50%

SMILES: OC[C@H]1NC[C@H](O)[C@@H](O)[C@@H]1O [DUVOGLUSTAT]
- IC50 (Uncharacterized protein): 41 µM
- IC50 (Alpha-glucosidase MAL62): 110 µM
- IC50 [10]: 42 µM

SMILES: OCCN1C[C@H](O)[C@@H](O)[C@H](O)[C@H]1CO [MIGLITOL]
- IC50 (Uncharacterized protein): 700 µM
- inhibition [16]: < 50%
- inhibition (Saccharomyces cerevisiae [17]): < 50%

SMILES: C[C@H]1O[C@H](OC[C@H]2NC[C@@H](O)[C@@H](O)[C@@H]2O)[C@@H](O)[C@@H](O)[C@@H]1O
- Ki [15]: 0.06 µM

SMILES: OC[C@H]1NC[C@@H](O)[C@@H]1O
- IC50 [18]: 120 µM
- IC50 [1]: 1.2 µM
- IC50 [19]: 150 µM
- IC50 (Beta-mannosidase): 290 µM
- inhibition [14]: < 50%
- inhibition [6]: < 50%
- inhibition [7]: < 50%
- IC50 [8]: 400 µM
- IC50 (Uncharacterized protein): 2.5 µM
- IC50 (Alpha-glucosidase MAL62): 0.84 µM
- IC50 [10]: 0.11 µM
